# T cruzi growth-1: inhibitors of T. cruzi proliferation | T. cruzi beta-gal in NIH3T3, GalScreen luminescence, 90 h | inhibition, % at 8.34 µM | actives 5.9% (n = 77,000) | AID 624255;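 active = mean inhibition above about 93%, with at least 55% of replicates each passing it, limit read from the data, passing the limit was not always enough; inconclusive = only one of those two conditions holds; inactive = neither condition holds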
# IDH1 mut inh: inhibitors of human IDH1 R132H. O75874. IDH1 R132H reductase, diaphorase/resazurin fluorescence, 60 min. inhibition, % at 10 µM. actives 0.18% (n = 70,000). AID 624101; in the data active = inhibition above about 34%; inconclusive = no clear call, values can overlap the other calls; inactive = below about 11%;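 also: 0% = DMSO and 100% = no enzyme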
# Target sequence (O75874 whole entry R132H): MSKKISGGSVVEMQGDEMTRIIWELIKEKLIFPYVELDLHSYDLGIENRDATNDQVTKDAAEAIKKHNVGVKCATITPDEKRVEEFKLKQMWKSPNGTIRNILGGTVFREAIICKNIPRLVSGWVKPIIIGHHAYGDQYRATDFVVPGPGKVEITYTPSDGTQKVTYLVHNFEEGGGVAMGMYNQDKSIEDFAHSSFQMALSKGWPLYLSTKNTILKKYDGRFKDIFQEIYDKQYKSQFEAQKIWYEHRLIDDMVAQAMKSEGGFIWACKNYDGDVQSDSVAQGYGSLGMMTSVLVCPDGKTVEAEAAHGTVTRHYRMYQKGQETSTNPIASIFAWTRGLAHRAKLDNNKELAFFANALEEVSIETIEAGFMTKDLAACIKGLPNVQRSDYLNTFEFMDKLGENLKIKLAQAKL
# KDM4C inh: inhibitors of human demethylase GASC-1 KDM4C. Q9H3R0. inhibition, % at 12.5 µM. GST-KDM4C 2-372, H3K9me3 peptide, LANCE TR-FRET. actives 0.15% (n = 96,000);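 active = mean replicate inhibition above about 25%, with at least 55% of replicates also reaching it, limit read from the data, passing the limit was not always enough; inconclusive = only one of those two conditions met; inactive = neither condition met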
#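 Material: GST-tagged GASC-1 (JMJD2C) catalytic fragment, aa 2-372. Input: enzyme final amount 10 nM. Medium: HEPES buffer, pH 7.5, plus ascorbate. Reagent: H3K9me3 peptide substrate, Fe(II), 2-oxoglutarate. Doses: single dose. Times: reaction 30 min RT, detection step 1 h RT. Measured by: LANCE TR-FRET. Evaluation: Fall in 671/618 emission ratio as inhibition.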
# T cruzi growth-2: Trypanosoma cruzi proliferation inhibition; inhibition, % at 8.35 µM; shares compounds with T cruzi growth-1; actives 72% (n = 5,600); T. cruzi beta-gal in NIH3T3, GalScreen luminescence, 90 h;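 active = mean replicate inhibition above about 95% and at least 55% of replicates individually reaching it, limit read from the data; inconclusive = only one of the two criteria is met; inactive = neither criterion is met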
# T cruzi growth-3: blocks T. cruzi growth in NIH3T3 host cells. shares compounds with T cruzi growth-1. T. cruzi beta-gal in NIH3T3, GalScreen luminescence, 90 h. inhibition, % at 2.09 µM. actives 21% (n = 5,600);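 active = mean inhibition above about 95%, with at least 55% of replicates also reaching it, limit read from the data; inconclusive = meets just one of the two conditions; inactive = meets neither condition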;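 also: plate controls were neutral control median for no effect and positive control median for full effect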
# NIH3T3 tox: NIH/3T3 (mouse) viability loss; shares compounds with T cruzi growth-1; NIH/3T3 viability, CellTiter-Glo ATP luminescence, 90 h; cytotoxicity (signal decrease), % at 8.35 µM; actives 14% (n = 5,600);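 active = mean signal decrease across replicates above about 35% based on untreated-well scatter, with enough replicates individually passing, limit read from the data; inconclusive = no rule stated though some were filed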;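 also: 0% = median of neutral control wells and 100% = median of positive control wells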
# NIH3T3 tox 2: kills mouse NIH/3T3 fibroblasts; shares compounds with T cruzi growth-1; NIH/3T3 viability, CellTiter-Glo ATP luminescence, 90 h; inhibition, % at 24.9 µM; actives 56% (n = 5,600); AID 651744;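 active = mean loss of cell viability signal at or above a set limit, and enough replicates individually reaching it; inconclusive = meets only the mean limit or only the replicate share; inactive = meets neither condition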;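 also: 0% = median of neutral control wells and 100% = median of positive control wells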
# * = called active by the depositor; ? = inconclusive; . = no result given. This excerpt belongs to a sample that is enriched for hits.
SMILES,T cruzi growth-1,IDH1 mut inh,KDM4C inh,T cruzi growth-2,T cruzi growth-3,NIH3T3 tox,NIH3T3 tox 2
C[C@@H]1CCCCO[C@@H](CN(C)C(=O)Nc2ccc(C(F)(F)F)cc2)[C@H](C)CN([C@@H](C)CO)C(=O)c2cc(NC(=O)CCC(F)(F)F)ccc2O1,101*,-1,0,106*,35,25,7
C[C@@H]1CCCCO[C@H](CN(C)C(=O)c2ccncc2)[C@H](C)CN([C@@H](C)CO)C(=O)c2cc(NS(=O)(=O)c3ccc(F)cc3)ccc2O1,0,7,4,.,.,.,.
COc1cccc(C(=O)Nc2ccc3c(c2)C(=O)N(C)[C@H]2CC[C@@H](CC(=O)N[C@@H](C)c4ccccc4)O[C@@H]2CO3)c1,17,.,2,.,.,.,.
CN(C)C(=O)c1ccc(-c2ccc3c(c2)[C@H]2[C@H](CCN2C(=O)C2CCOCC2)[C@@H](CO)N3C)cc1,101*,.,2,98*,70,-7,-3
C[C@@H]1CCCCO[C@@H](CN(C)Cc2ccccc2)[C@H](C)CN([C@H](C)CO)C(=O)c2cc(NC(=O)Nc3ccc4c(c3)OCO4)ccc2O1,95,1,16,.,.,.,.
C[C@H](CO)N1C[C@H](C)[C@@H](CN(C)C(=O)c2cnccn2)Oc2ncc(-c3cccc(F)c3)cc2C1=O,-33,-5,-1,.,.,.,.
C/C=C/c1cnc2c(c1)C(=O)N([C@H](C)CO)C[C@@H](C)[C@@H](CN(C)C(=O)C1CCOCC1)O2,-1,0,1,.,.,.,.
C[C@@H]1CN([C@H](C)CO)S(=O)(=O)c2ccc(C#CC3CCCC3)cc2O[C@@H]1CN(C)S(C)(=O)=O,110,.,-1,.,.,.,.
Cc1ccc(-c2ccc3c(c2)O[C@@H](CN(C)Cc2cccc(C(=O)O)c2)[C@@H](C)CN([C@H](C)CO)S3(=O)=O)cc1,22,12,8,.,.,.,.
O=C(Nc1ccccc1F)N1CCCCN2[C@H](C1)[C@@H](c1ccc(C#Cc3cccnc3)cc1)[C@@H]2CO,104*,.,0,106*,39,26,65*
CCC(=O)N(C)C[C@H]1Oc2cc(C#CCN(C)C)ccc2S(=O)(=O)N([C@@H](C)CO)C[C@@H]1C,102*,-4,5,104*,?,26,19
COc1ccc(CN(C)C[C@@H]2Oc3c(NC(=O)c4ccncc4)cccc3C(=O)N([C@@H](C)CO)C[C@H]2C)cc1,105*,1,-1,86,80,22,26*
COc1ccccc1-c1ccc2c(c1)O[C@@H](CN(C)S(=O)(=O)c1ccccc1)[C@H](C)CN([C@H](C)CO)S2(=O)=O,?,.,.,105*,50,37*,39*
O=C(NCCc1ccccc1)[C@@H]1[C@@H](CO)[C@@H]2Cn3c(cccc3=O)[C@H]1N2C(=O)C1CCC1,?,.,-1,-15,11,-21,0
O=C(C[C@H]1C[C@@H]2c3cc(NC(=O)Nc4ccc(C(F)(F)F)cc4)ccc3O[C@@H]2[C@@H](CO)O1)NCc1ccc(Cl)cc1,-14,0,0,.,.,.,.
COc1cccc(-c2ccc([C@@H]3[C@H](CO)N4CCCCN(S(=O)(=O)c5cccs5)C[C@@H]34)cc2)c1,89,.,-2,.,.,.,.
O=C(C[C@@H]1CC[C@@H]2[C@H](COC[C@@H](O)CN2Cc2ccncc2)O1)NCc1ccncc1,7,.,22,.,.,.,.
O=C(Cc1ccncc1)Nc1ccc2c(c1)[C@@H]1C[C@H](CC(=O)N3CCOCC3)O[C@H](CO)[C@@H]1O2,24,-1,4,.,.,.,.
CCN(CC(=O)Nc1ccccc1)S(=O)(=O)c1ccc(OC)cc1,.,0,.,.,.,.,.
C[C@@H]1CCCCO[C@H](CN(C)S(=O)(=O)c2ccc(F)cc2)[C@H](C)CN([C@H](C)CO)C(=O)c2cc(NC(=O)Nc3ccc(F)cc3)ccc2O1,101*,1,-1,96*,110*,13,40*
O=C(CSC1CC(=O)N(c2ccc(Cl)cc2)C1=O)Nc1ccc(Cl)cc1 (centres undefined),.,1,.,.,.,.,.
C[C@@H]1CN([C@@H](C)CO)S(=O)(=O)c2ccc(-c3cccc(F)c3)cc2O[C@H]1CN(C)C(=O)c1cccc(F)c1,100*,-1,0,98*,85,53*,40*

# High-throughput results (PubChem)
